Legend:
Format in all cases: functional
CAKI-1 = test: Cytotoxicity against human Caki1 cells assessed as cell growth at 0.01 uM after 48 hrs by sulforhodamine B assay; conditions: CAKI-1, 48 h, read-out: Activity
Outline: (§1)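 NCI-60 five-dose screen. Cells were grown in RPMI 1640 with 5% FBS and 2 mM L-glutamine and preincubated 24 h. Compound (DMSO stock) was tested at 0.01, 0.1, 1, 10 and 100 µM for 48 h at 37 °C. Cells were fixed in situ with cold TCA (final 10%) and stained with 0.4% SRB. A515 was read, and percent growth was calculated against time-zero and control plates.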

EKVX = test: Cytotoxicity against human EKVX cells assessed as cell growth at 0.01 uM after 48 hrs by sulforhodamine B assay; conditions: read-out: Activity
Outline: (§2)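 Five-dose NCI panel run at 0.01, 0.1, 1, 10 and 100 µM. Cells were in RPMI 1640 with 5% FBS and 2 mM L-glutamine, seeded at 5000–40,000 cells/well and pre-incubated 24 h. Drug was diluted from a DMSO stock into medium with 50 µg/ml gentamicin. Exposure was 48 h at 37 °C, 5% CO2. Cells were fixed with cold TCA and stained with 0.4% SRB, read at 515 nm. Percent growth came from time-zero, control and test absorbances.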

HOP-62 = test: Cytotoxicity against human HOP62 cells assessed as cell growth at 0.1 uM after 48 hrs by sulforhodamine B assay; conditions: HOP-62, 48 h, read-out: Activity; outline: as §2
OVCAR-8 = test: Growth inhibition of human OVCAR8 cells after 48 hrs by sulforhodamine B assay; conditions: OVCAR-8, 48 h
Outline: (§3)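 Adherent NCI-60 lines were grown in RPMI 1640 with 5% FBS and 2 mM L-glutamine, plated at 5000–40,000 cells/well and preincubated 24 h. They were then exposed to five concentrations (0.01–100 µM, from a DMSO stock) for 48 h at 37 °C, 5% CO2. Cells were fixed with cold TCA (10% final, 60 min, 4 °C) and stained with 0.4% SRB. Dye was solubilized in 10 mM Tris base and A515 read. GI50 was derived from time-zero, control and treated absorbances.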

SF-539 = test: Cytotoxicity against human SF539 cells assessed as cell growth at 100 uM after 48 hrs by sulforhodamine B assay; conditions: SF-539, 48 h, read-out: Activity
HCT-15 [1] = test: Cytotoxicity against human HCT15 cells assessed as cell growth at 0.01 uM after 48 hrs by sulforhodamine B assay; conditions: HCT-15, 48 h, read-out: Activity; outline: as §2
BT-549 [2] = test: Cytotoxicity against human BT549 cells assessed as cell growth at 0.01 uM after 48 hrs by sulforhodamine B assay; conditions: BT-549, 48 h, read-out: Activity; outline: as §1
SNB-75 = test: Growth inhibition of human SNB75 cells after 48 hrs by sulforhodamine B assay; conditions: SNB-75, 48 h; outline: as §3
HCT-15 [3] = test: Cytotoxicity against human HCT15 cells assessed as cell growth at 10 '-5 M after 48 hrs by sulforhodamine B assay; conditions: HCT-15, 48 h, read-out: Activity
Outline: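 Primary one-dose screen across the NCI 60-line panel at 10 µM. Cells were grown in RPMI 1640 with 5% FBS and 2 mM L-glutamine and held 24 h before drug. Drug was diluted from a DMSO concentrate. Exposure was 48 h at 37 °C, 5% CO2. Cells were fixed with TCA and stained with SRB, with absorbance read at 515 nm. Percent growth was calculated against time-zero and untreated control.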

OVCAR-4 = test: Growth inhibition of human OVCAR4 cells after 48 hrs by sulforhodamine B assay; conditions: OVCAR-4, 48 h; outline: as §3
BT-549 [4] = test: Cytotoxicity against human BT549 cells assessed as cell growth at 1 uM after 48 hrs by sulforhodamine B assay; conditions: BT-549, 48 h, read-out: Activity; outline: as §1
A549 [5] = test: Cytotoxicity against human A549 cells assessed as cell growth at 10 '-5 M after 48 hrs by sulforhodamine B assay; conditions: A549, 48 h, read-out: Activity
Outline: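 Primary NCI-60 single-dose screen at 10 µM. Cells were grown in RPMI 1640 with 5% FBS and 2 mM L-glutamine and plated 24 h before drug addition. Compound was solubilized in DMSO, then exposed for 48 h at 37 °C under 5% CO2. Cells were TCA-fixed and stained with SRB, and absorbance was read at 515 nm. Growth was expressed relative to time-zero and untreated controls.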

HCT-15 [6] = test: Cytotoxicity against human HCT15 cells assessed as cell growth at 10 uM after 48 hrs by sulforhodamine B assay; conditions: HCT-15, 48 h, read-out: Activity; outline: as §2
RPMI-8226 = test: Cytotoxicity against human RPMI8226 cells assessed as cell growth at 100 uM after 48 hrs by sulforhodamine B assay; conditions: RPMI-8226, 48 h, read-out: Activity
[7] = Cytotoxicity against human Hs 578T cells assessed as cell growth at 0.1 uM after 48 hrs by sulforhodamine B assay; conditions: read-out: Activity; outline: as §2
OVCAR-3 = test: Cytotoxicity against human OVCAR3 cells assessed as cell growth at 1 uM after 48 hrs by sulforhodamine B assay; conditions: OVCAR-3, 48 h, read-out: Activity
A549 [8] = test: Cytotoxicity against human A549 cells assessed as cell growth at 100 uM after 48 hrs by sulforhodamine B assay; conditions: A549, 48 h, read-out: Activity; outline: as §1
NCI/ADR-RES = test: Cytotoxicity against human NCI/ADR-RES cells assessed as cell growth at 0.01 uM after 48 hrs by sulforhodamine B assay; conditions: read-out: Activity
SK-MEL-5 = test: Growth inhibition of human SK-MEL-5 cells after 48 hrs by sulforhodamine B assay; conditions: SK-MEL-5, 48 h; outline: as §3
HCT-15 [9] = test: Growth inhibition of human HCT15 cells after 48 hrs by sulforhodamine B assay; conditions: HCT-15, 48 h; outline: as §3
HCC 2998 = test: Growth inhibition of human HCC2998 cells after 48 hrs by sulforhodamine B assay; conditions: HCC 2998, 48 h; for CC50: read-out: LC50 (the source's name); outline: as §3
HCT-15 [10] = test: Cytotoxicity against human HCT15 cells assessed as cell growth at 100 uM after 48 hrs by sulforhodamine B assay; conditions: HCT-15, 48 h, read-out: Activity; outline: as §2
UO-31 = test: Cytotoxicity against human UO31 cells assessed as cell growth at 1 uM after 48 hrs by sulforhodamine B assay; conditions: UO-31, 48 h, read-out: Activity
UACC-62 = test: Growth inhibition of human UACC62 cells after 48 hrs by sulforhodamine B assay; conditions: UACC-62, 48 h; for CC50: read-out: LC50 (the source's name); outline: as §3
SNB-19 = test: Cytotoxicity against human SNB19 cells assessed as cell growth at 1 uM after 48 hrs by sulforhodamine B assay; conditions: SNB-19, 48 h, read-out: Activity
DU-145 = test: Cytotoxicity against human DU145 cells assessed as cell growth at 10 uM after 48 hrs by sulforhodamine B assay; conditions: DU-145, 48 h, read-out: Activity; outline: as §2
RXF 393 = test: Growth inhibition of human RXF393 cells after 48 hrs by sulforhodamine B assay; conditions: RXF 393, 48 h; outline: as §3
[11] = read-out: LC50 (the source's name)

## Cc1ccc2nc(Nc3c(C)cccc3C)sc2c1
CAKI-1
  growth at 0.01 µM: 93%
EKVX
  growth at 0.01 µM: 93%
HOP-62
  growth at 0.1 µM: 98%
OVCAR-8
  GI50: 57.9 µM
  TGI: > 100000 nM
OVCAR-8; [11]
  CC50: > 100 µM
SF-539
  growth at 100 µM: 48%
HCT-15 [1]
  growth at 0.01 µM: 95%
BT-549 [2]
  growth at 0.01 µM: 98%
SNB-75
  GI50: 1260 nM
  LC50: > 100 µM
  TGI: > 100 µM
HCT-15 [3]
  growth at 10 µM: 19.9%
OVCAR-4
  GI50: > 100000 nM
  LC50: > 100 µM
  TGI: > 100000 nM
BT-549 [4]
  growth at 1 µM: 63%
A549 [5]
  growth at 10 µM: 32.6%
HCT-15 [6]
  growth at 10 µM: 23%
RPMI-8226
  growth at 100 µM: 73%
[7]
  growth at 0.1 µM: 97%
OVCAR-3
  growth at 1 µM: 72%
A549 [8]
  growth at 100 µM: 69%
NCI/ADR-RES
  growth at 0.01 µM: 98%
SK-MEL-5
  LC50: > 100 µM
  TGI: > 100000 nM
HCT-15 [9]
  GI50: 920 nM
  LC50: > 100 µM
  TGI: > 100000 nM
HCC 2998
  GI50: > 100000 nM
  TGI: > 100000 nM
  CC50: > 100 µM
HCT-15 [10]
  growth at 100 µM: 40%
UO-31
  growth at 1 µM: 73%
UACC-62
  GI50: 1150 nM
  TGI: > 100000 nM
  CC50: > 100 µM
SNB-19
  growth at 1 µM: 61%
DU-145
  growth at 10 µM: 75%
RXF 393
  GI50: 1200 nM
  TGI: > 100000 nM
RXF 393; [11]
  CC50: > 100 µM

## Clc1cccc(Cl)c1Nc1nc2cccc(Cl)c2s1
CAKI-1
  growth at 0.01 µM: 92%
EKVX
  growth at 0.01 µM: 96%
HOP-62
  growth at 0.1 µM: 96%
OVCAR-8
  GI50: 1.15 µM
  TGI: 2830 nM
SF-539
  growth at 100 µM: -57%
HCT-15 [1]
  growth at 0.01 µM: 93%
BT-549 [2]
  growth at 0.01 µM: 102%
SNB-75
  GI50: 791 nM
  LC50: > 100 µM
HCT-15 [3]
  growth at 10 µM: -42.5%
OVCAR-4
  GI50: 708 nM
  LC50: 5.05 µM
  TGI: 2140 nM
BT-549 [4]
  growth at 1 µM: 79%
A549 [5]
  growth at 10 µM: 0.55%
HCT-15 [6]
  growth at 10 µM: -85%
RPMI-8226
  growth at 100 µM: -13%
[7]
  growth at 0.1 µM: 81%
OVCAR-3
  growth at 1 µM: 50%
A549 [8]
  growth at 100 µM: -55%
NCI/ADR-RES
  growth at 0.01 µM: 99%
SK-MEL-5
  GI50: 1000 nM
  LC50: 4.93 µM
  TGI: 2220 nM
HCT-15 [9]
  GI50: 1160 nM
  LC50: 5.69 µM
  TGI: 2570 nM
HCC 2998
  GI50: 1340 nM
  TGI: 2780 nM
  CC50: 5.74 µM
HCT-15 [10]
  growth at 100 µM: -74%
UO-31
  growth at 1 µM: 26%
UACC-62
  GI50: 1010 nM
  TGI: 2370 nM
  CC50: 5.55 µM
SNB-19
  growth at 1 µM: 68%
DU-145
  growth at 10 µM: -96%
RXF 393
  GI50: 676 nM
  TGI: 2410 nM

— ChEMBL document CHEMBL2040734, “Benzothiazoles: search for anticancer agents” (2012)
